The test system of series [1] is Mus musculus. Briefly: Toxicity in NOD.SCID mouse assessed as maximum mean body weight loss at 8 mg/kg, iv qd for every 7 days (reference value: 9%). The settings on record: in vivo, 168 h. Type of series: organism-based.
The nature of series [2]: Toxicity in iv dosed NOD.SCID mouse xenografted with gamma-irradiated human Kasumi-1 cells administered as […] for every 7 days. Type of series: organism-based. The settings on record: in vivo. In short, it runs like this: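 Kasumi-1 AML xenograft in mice; dosing intravenous once every 7 days at 8 mg/kg.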
In series [3] the test system is Mus musculus. Briefly: Plasma unbound clearance in mouse at 3 mg/kg, iv. In kind it is ADME, organism-based. The settings on record: in vivo. In short, it runs like this:
(§1)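 Mouse PK: 3 mg/kg IV and 10 mg/kg PO. Clearance is expressed unbound, Cl_p,u in L/hr/kg. AUC is unbound, in µM*hr. FaFg is computed as F/(1-Clp/Qh), with mouse liver blood flow Qh 5.2 L/hr/kg. Unbound plasma fraction was measured separately.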

The target of series [4] is T1, Bromodomain-containing protein 4 (Homo sapiens, UniProt O60885). Briefly: Inhibition of BRD4 in human H1299 cells assessed as decrease in HPV LCR-E2-EP400-mediated transcriptional repression after 24 hrs by Bright-Glo luciferase reporter gene assay. In kind it is cell-based.
Series [5] in a line: Fraction unbound in mouse plasma at 1 uM after 4 hrs by LC-MS/MS method. Type of series: ADME, cell-free.
Series [6] concerns Rattus norvegicus. Briefly: Oral absorption in rat at 1 mg/kg. In kind it is ADME, organism-based. Conditions: in vivo. In short, it runs like this: (§2)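 Oral absorption is expressed as FaFg, calculated as F/(1-Clp/Qh). Liver blood flow (Qh) was 5.2 L/hr/kg for mouse and 3.8 L/hr/kg for rat. Mouse dosing was 3 mg/kg IV and 10 mg/kg PO; rat dosing was 1 mg/kg IV and PO.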
The nature of series [7]: Oral bioavailability in mouse at 10 mg/kg. In kind it is ADME, organism-based. The settings on record: in vivo. The method in brief: as §1
The test system of series [8] is Liver. Briefly: Unbound intrinsic clearance in rat liver microsomes at 10 uM preincubated for 5 mins followed by NADPH addition measured after 60 mins by HPLC-UV-MS analysis. In kind it is ADME, microsome. Conditions: 1 h. A general note: Liver microsomes are vesicles of endoplasmic reticulum, rich in cytochrome P450 enzymes.
For series [9], the system named is Liver. Briefly: Unbound intrinsic clearance in human liver microsomes at 10 uM preincubated for 5 mins followed by NADPH addition measured after 60 mins by HPLC-UV-MS analysis. Type of series: ADME, microsome. The settings on record: 1 h.
The subject of series [10] is Mus musculus. Briefly: Oral absorption in mouse at 10 mg/kg. Type of series: ADME, organism-based. Conditions: in vivo. In short, it runs like this:
as §2

Series [11] in a line: Permeability in MDCK cells. Type of series: ADME, cell-based, Canis lupus familiaris. The settings on record: dog, read-out: permeability.
In series [12] the test system is Rattus norvegicus. Briefly: Plasma unbound clearance in rat at 1 mg/kg, iv. In kind it is ADME, organism-based. The settings on record: in vivo. In short, it runs like this: (§3)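 In rats, 1 mg/kg was given by both IV and PO routes. IV clearance is unbound (Cl_p,u, L/hr/kg). FaFg is taken as F/(1-Clp/Qh), using rat Qh 3.8 L/hr/kg. Unbound plasma fraction was determined in rat plasma.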

Series [13] deals with Rattus norvegicus. Briefly: Unbound AUC in rat at 1 mg/kg, po. The settings on record: in vivo.
Series [14] in a line: Oral bioavailability in rat at 1 mg/kg. Type of series: ADME, organism-based. Conditions: in vivo. The method in brief:
as §3

The test system of series [15] is Liver. Briefly: Unbound intrinsic clearance in mouse liver microsomes. In kind it is ADME, microsome. The method in brief:
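Liver microsome stability is expressed as unbound intrinsic clearance, Cl_int,u, in L/hr/kg. Dextromethorphan served as the in-house low-clearance reference control and verapamil as the high-clearance reference control.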

Series [16] relates to Mus musculus. Briefly: Unbound AUC in mouse at 10 mg/kg, po. Type of series: ADME, organism-based. The settings on record: in vivo. The method in brief: as §1
Series [17] deals with T1, Bromodomain-containing protein 4. Briefly: Binding affinity to human N-terminal His6-tagged BRD4 BD1-BD2 (K57 to K550 residues) after 1 hr using alexa-647 conjugated probe by TR-FRET assay.
Series [18] can be described thus: Fraction unbound in rat plasma at 1 uM after 4 hrs by LC-MS/MS method. In kind it is ADME, cell-free.
A further series has as its system MX1. Briefly: Antiproliferative activity against human MX1 cells after 72 hrs by Cell Titer Glo assay. In kind it is functional, cell-based. Conditions: MX1, 72 h.

With `Nc1ncn([C@@H]2O[C@H](CO)[C@@H](O)[C@H]2O)c(=O)n1` [AZACITIDINE], the Activity with Mus musculus [1] is given as 1%. This molecule also yielded an MTD at 168 h in [2] of 8 mg/kg.

As to `Cn1cc(-c2cc(NS(C)(=O)=O)ccc2Oc2ccc(F)cc2F)c2cc[nH]c2c1=O`, the clearance in the series with Mus musculus [3] was 167 mL/min/kg; in the series on Rattus norvegicus [12], 417 mL/min/kg. The EC50 (commonly the concentration needed to bring the measured effect to its halfway point) came to 21 nM in [4] and 29 nM with MX1. For the same molecule, the fraction unbound (as a rule, free concentration divided by total concentration) at 4 h, 1 µM in series [5] stood at 0.033; in [18], 0.036. The figures for the FaFg with Rattus norvegicus [6] and in the series with Mus musculus [10] were 0.52 and 0.7, respectively. Further, the bioavailability (usually the share of a dose that reaches the circulation, judged against a reference dose that is usually intravenous) in series [7] was 65%; in [14] it was 40%. The figures for the CL free with Liver [8], with Liver [9] and in the series on Liver [15] were below 65 mL/min/kg, 155 mL/min/kg and 283 mL/min/kg, respectively. The Papp in [11] came to 17 ×10⁻⁶ cm/s. For the same molecule, the values for the fAUC in the series with Rattus norvegicus [13] and with Mus musculus [16] were 0.19 µM·h and 1.3 µM·h, respectively. In addition, the Ki (as a rule, a dissociation constant, usually derived from enzyme kinetics or from competition with a known ligand) in [17] turned out to be 4.5 nM.

As for `Cn1cc(-c2cc(NS(C)(=O)=O)ccc2Oc2ccccc2)c2cc[nH]c2c1=O`, the figures for the clearance with Mus musculus [3] and in the series with Rattus norvegicus [12] were 650 mL/min/kg and 1230 mL/min/kg, respectively. Besides, the results for the EC50 (in series [4]; in the series on MX1) were 11 nM and 16 nM, respectively. Also, the fraction unbound at 4 h, 1 µM in [5] was 0.039; in [18], 0.034. Further, the FaFg with Rattus norvegicus [6] was 0.32; with Mus musculus [10], 0.77. Also, the results for the bioavailability in series [7] and in series [14] were 55% and 10%, respectively. Besides, the figures for the CL free in the series with Liver [8], with Liver [9] and in the series with Liver [15] were 2000 mL/min/kg, 83.3 mL/min/kg and 300 mL/min/kg, respectively. Besides, the Papp in [11] amounted to 12 ×10⁻⁶ cm/s. Further, the fAUC amounted to 0.016 µM·h in the series on Rattus norvegicus [13] and 0.34 µM·h in the series with Mus musculus [16]. This molecule yielded an inhibition constant Ki in [17] of 2.4 nM.

With `Cn1cc(-c2cc(NS(C)(=O)=O)ccc2Oc2ccc(F)cc2Cl)c2cc[nH]c2c1=O`, the results for the EC50 (in [4]; with MX1) were 35 nM and 27 nM, respectively. In addition, the figures for the CL free with Liver [8], with Liver [9] and with Liver [15] were 317 mL/min/kg, 233 mL/min/kg and 850 mL/min/kg, respectively. For the same molecule, the Papp in [11] is 11 ×10⁻⁶ cm/s. For the same molecule, the Ki in series [17] was found to be 3.1 nM.

The values are drawn from ChEMBL document CHEMBL4017535 (J Med Chem, 2017).
